Molecules are shown by their SMILES. Calls of active or inactive are those of the source. No rule for the calls is given here.

Scavenger receptor class B member 1 (Mus musculus), sequence (Q61009 whole entry, looked up): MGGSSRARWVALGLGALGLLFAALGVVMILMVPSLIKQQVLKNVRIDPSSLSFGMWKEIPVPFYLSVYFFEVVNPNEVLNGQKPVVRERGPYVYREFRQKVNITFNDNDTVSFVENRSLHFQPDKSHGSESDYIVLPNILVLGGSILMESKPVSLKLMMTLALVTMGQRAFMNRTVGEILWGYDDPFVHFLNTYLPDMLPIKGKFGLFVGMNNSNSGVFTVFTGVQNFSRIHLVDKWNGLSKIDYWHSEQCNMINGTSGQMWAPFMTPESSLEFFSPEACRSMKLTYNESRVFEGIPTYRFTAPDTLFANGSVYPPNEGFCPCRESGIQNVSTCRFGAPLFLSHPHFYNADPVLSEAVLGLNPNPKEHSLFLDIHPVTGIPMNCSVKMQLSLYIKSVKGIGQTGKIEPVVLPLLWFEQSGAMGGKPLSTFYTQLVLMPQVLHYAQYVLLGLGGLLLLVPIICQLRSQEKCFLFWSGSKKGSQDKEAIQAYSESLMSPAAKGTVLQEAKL

This assay deals with Scavenger receptor class B member 1 (Mus musculus) (UniProt Q61009). The assay is described as follows: wild-type mSR-BI cholesteryl ester uptake blockade – wild-type cells, scintillation, powder samples, orthogonal assay for SR-BI HDL uptake inhibitor project, late-stage follow-up (AID 588836). The following applies: CHO mSR-BI cells, [3H]cholesteryl ester HDL uptake, at 1 µM, hits give low values. Put shortly:
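Assay system: CHO-derived mSR-BI cells lacking LDL receptor, overexpressing murine SR-BI / Read-out: specific uptake, % of compound-free control / Buffer or medium: Ham's F12K medium with 0.5% fatty-acid-free BSA / Measured by: scintillation counting of tritium label / Timing: 1 h pretreatment plus 2 h uptake at 37 °C / Doses: compound with 0.5% DMSO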
Take `CCOC(=O)N1CCC(NC(=O)c2ccc3c(c2)N(Cc2ccc(F)cc2)CCS3)CC1`: the HDL cholesterol uptake is 45.9%.

Turning to `COc1ccc(-c2nnn(CC(=O)N(C3CCCCC3)C(C)C(=O)NC3CCCC3)n2)cc1OC` (stereo not given), the HDL cholesterol uptake was 48.9%. Under `CCC(=O)N1CCc2cc(-c3csc(NC(=O)c4ccco4)n3)ccc21` stands 52.6%; under `O=C(Nc1ccc(Cl)cc1C(=O)c1ccc(Cl)cc1)c1cc(Br)ccc1NS(=O)(=O)c1ccc(Cl)cc1`, 85.2% (inactive); under `Cc1ccc2oc(-c3cccc(NC(=O)c4cc(-n5cnnc5)ccc4Cl)c3)nc2c1`, 54.8%.

The values are drawn from PubChem BioAssay AID588836 (Broad Institute, 2011).
